Consider 1 compound from ChEMBL document CHEMBL4261634, “Design and optimization of 2,3-dihydrobenzo[b][1,4]dioxine propanoic acids as novel GPR40 agonists with improved pharmacokinetic and safety profiles” (Bioorg Med Chem, 2018).

The subject of data set [1] is Rattus norvegicus. In words: Antidiabetic activity in Sprague-Dawley rat assessed as reduction in blood glucose excursion at 10 mg/kg, po administered 60 mins prior to glucose challenge by OGTT. The data set is classed as functional, organism-based. An outline of the steps:
(§1)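 OGTT in SD rats: compound given orally 60 min before a 3.0 g/kg glucose challenge. Blood glucose followed over time, and AUC0-60min or AUC0-120min calculated versus vehicle group. Mean ± SD, n = 8.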

In data set [2] the test system is Rattus norvegicus. In words: Antidiabetic activity in Sprague-Dawley rat assessed as reduction in blood glucose AUC (0 to 60 mins) at 10 mg/kg, po administered 60 mins prior to glucose challenge by OGTT. In kind it is functional, organism-based. An outline of the steps:
as §1

The subject of data set [3] is Rattus norvegicus. As to the kind of experiment: Antidiabetic activity in Sprague-Dawley rat assessed as reduction in blood glucose AUC (0 to 120 mins) at 10 mg/kg, po administered 60 mins prior to glucose challenge by OGTT. In kind it is functional, organism-based. An outline of the steps:
as §1

Data set [4] can be described thus: Cmax in Sprague-Dawley rat at 10 mg/kg, po by LC-ESI-MS analysis. As to conditions: in vivo. Further details: dose 10 mg/kg, route oral. The data set is classed as ADME, organism-based. An outline of the steps: (§2)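 SD rats dosed orally (3 or 10 mg/kg) or by intravenous injection (1 mg/kg). Plasma PK parameters derived per route: Cmax, AUC0-t, Tmax, t1/2 and F after oral dosing; CL, AUC0-t, MRT, t1/2 and Vdss after iv dosing. Mean ± SD from three independent experiments (n = 3).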

Data set [5] is described as follows: AUC (0 to t) in Sprague-Dawley rat at 10 mg/kg, po by LC-ESI-MS analysis. In kind it is ADME, organism-based. As to conditions: in vivo. An outline of the steps:
as §2

Data set [6] in a line: Tmax in Sprague-Dawley rat at 10 mg/kg, po by LC-ESI-MS analysis. As to conditions: in vivo. The data set is classed as ADME, organism-based. An outline of the steps: as §2
Data set [7] can be described thus: Elimination half life in Sprague-Dawley rat at 10 mg/kg, po by LC-ESI-MS analysis. In kind it is ADME, organism-based. The conditions noted are these: in vivo, read-out: beta t1/2 (converted). An outline of the steps: as §2
Data set [8] deals with ATP-binding cassette sub-family C member 2 (Homo sapiens, UniProt Q92887). As to the kind of experiment: Inhibition of human MRP2.
Chain of ATP-binding cassette sub-family C member 2 (Q92887 whole entry): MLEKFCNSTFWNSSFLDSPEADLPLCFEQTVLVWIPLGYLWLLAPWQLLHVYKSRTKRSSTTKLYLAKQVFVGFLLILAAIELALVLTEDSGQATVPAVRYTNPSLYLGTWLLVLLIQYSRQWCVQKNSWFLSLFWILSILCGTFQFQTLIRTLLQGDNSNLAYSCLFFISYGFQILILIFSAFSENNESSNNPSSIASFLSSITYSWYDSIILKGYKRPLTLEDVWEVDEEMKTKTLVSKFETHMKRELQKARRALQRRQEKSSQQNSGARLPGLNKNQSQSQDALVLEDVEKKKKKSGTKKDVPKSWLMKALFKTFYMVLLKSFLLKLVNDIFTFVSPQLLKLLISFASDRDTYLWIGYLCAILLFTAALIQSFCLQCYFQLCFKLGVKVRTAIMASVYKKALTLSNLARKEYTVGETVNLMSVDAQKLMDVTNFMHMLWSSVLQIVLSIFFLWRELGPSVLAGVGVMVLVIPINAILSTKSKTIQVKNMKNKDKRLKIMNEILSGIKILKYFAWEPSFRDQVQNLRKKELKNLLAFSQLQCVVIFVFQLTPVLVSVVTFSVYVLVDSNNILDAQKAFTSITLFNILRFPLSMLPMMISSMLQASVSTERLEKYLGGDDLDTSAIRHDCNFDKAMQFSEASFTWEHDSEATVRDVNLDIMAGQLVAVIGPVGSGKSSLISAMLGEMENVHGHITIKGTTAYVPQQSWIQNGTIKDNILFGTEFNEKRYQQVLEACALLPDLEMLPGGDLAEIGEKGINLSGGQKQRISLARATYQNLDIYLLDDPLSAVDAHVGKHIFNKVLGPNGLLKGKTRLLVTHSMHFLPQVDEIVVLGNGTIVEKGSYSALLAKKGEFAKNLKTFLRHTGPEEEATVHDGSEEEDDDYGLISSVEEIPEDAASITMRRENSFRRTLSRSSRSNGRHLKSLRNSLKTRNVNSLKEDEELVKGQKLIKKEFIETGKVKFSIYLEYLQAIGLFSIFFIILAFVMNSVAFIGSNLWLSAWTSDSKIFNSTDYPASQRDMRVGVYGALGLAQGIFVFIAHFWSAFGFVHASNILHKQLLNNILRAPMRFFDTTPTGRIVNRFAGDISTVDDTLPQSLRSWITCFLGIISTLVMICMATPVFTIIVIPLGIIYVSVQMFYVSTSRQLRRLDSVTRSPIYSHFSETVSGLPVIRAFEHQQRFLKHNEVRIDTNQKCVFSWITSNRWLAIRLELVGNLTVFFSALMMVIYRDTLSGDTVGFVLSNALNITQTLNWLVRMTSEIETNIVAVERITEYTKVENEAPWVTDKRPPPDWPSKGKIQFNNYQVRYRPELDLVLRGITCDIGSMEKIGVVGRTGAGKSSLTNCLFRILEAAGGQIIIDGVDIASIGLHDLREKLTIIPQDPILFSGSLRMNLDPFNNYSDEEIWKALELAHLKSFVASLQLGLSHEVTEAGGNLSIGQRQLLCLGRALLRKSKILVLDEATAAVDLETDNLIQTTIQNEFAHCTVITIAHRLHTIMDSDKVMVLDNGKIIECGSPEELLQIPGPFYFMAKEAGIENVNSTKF
In data set [9] the target is T1, Solute carrier organic anion transporter family member 1B1 (Homo sapiens, UniProt Q9Y6L6).
T1 sequence (Q9Y6L6 whole entry): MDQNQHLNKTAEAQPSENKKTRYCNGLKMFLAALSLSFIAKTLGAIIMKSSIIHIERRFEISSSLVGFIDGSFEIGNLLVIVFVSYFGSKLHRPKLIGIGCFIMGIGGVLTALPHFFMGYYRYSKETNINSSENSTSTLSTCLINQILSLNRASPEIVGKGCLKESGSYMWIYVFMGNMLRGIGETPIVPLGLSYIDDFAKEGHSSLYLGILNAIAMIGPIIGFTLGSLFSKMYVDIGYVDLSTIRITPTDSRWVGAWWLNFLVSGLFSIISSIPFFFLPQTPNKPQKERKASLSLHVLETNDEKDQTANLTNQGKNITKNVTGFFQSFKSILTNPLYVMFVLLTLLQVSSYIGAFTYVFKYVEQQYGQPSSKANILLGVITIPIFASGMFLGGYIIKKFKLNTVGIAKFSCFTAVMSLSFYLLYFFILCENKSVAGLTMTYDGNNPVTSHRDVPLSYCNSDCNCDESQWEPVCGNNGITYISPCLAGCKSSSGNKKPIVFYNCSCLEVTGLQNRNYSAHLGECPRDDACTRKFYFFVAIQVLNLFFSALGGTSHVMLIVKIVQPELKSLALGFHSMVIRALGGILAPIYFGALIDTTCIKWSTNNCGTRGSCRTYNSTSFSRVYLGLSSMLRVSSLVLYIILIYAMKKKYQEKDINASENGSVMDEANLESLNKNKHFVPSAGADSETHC
In words: Inhibition of human OATP1BA.

Data set [10] has as its target T2, Solute carrier organic anion transporter family member 1B3 (Homo sapiens, UniProt Q9NPD5).
T2 sequence (Q9NPD5 whole entry): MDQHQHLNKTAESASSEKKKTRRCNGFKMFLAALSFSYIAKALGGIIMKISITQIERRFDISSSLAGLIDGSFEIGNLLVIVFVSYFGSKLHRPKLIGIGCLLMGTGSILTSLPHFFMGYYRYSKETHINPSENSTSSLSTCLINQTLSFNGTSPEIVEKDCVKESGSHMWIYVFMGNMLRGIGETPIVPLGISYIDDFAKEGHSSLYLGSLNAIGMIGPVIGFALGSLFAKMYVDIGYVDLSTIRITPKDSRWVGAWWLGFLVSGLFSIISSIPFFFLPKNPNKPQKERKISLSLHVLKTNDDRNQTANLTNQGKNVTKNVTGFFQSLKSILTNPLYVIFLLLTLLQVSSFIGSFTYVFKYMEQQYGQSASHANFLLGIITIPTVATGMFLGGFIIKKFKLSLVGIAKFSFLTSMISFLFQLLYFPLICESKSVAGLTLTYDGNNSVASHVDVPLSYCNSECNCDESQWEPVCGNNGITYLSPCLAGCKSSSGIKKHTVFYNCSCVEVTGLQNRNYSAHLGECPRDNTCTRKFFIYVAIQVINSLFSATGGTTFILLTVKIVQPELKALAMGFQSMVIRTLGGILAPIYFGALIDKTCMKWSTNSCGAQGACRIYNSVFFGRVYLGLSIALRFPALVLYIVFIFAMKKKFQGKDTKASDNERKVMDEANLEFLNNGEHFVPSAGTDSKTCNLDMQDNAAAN
As to the kind of experiment: Inhibition of human OATP1B3. In kind it is ADME.

In a further data set the test system is Hepatocyte. In words: Toxicity in sandwich-cultured Sprague-Dawley rat hepatocytes assessed as inhibition of hepatobiliary transport by measuring biliary excretion index at 20 to 40 uM after 15 mins in presence of d8-TCA by LC-MS/MS analysis. In kind it is cell-based. The conditions noted are these: 0.25 h. An outline of the steps:
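Sandwich-cultured rat hepatocytes incubated with compound and d8-TCA in standard (Ca2+-containing) or Ca2+-free buffer. Cellular d8-TCA measured, and the biliary excretion index calculated as the fraction of accumulated bile acid excreted into bile. Mean of three independent experiments.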

Activity calls are given as the source filed them. No cut-off for these calls is given here.

On to `Cc1cc(OCCCS(C)(=O)=O)cc(C)c1-c1cccc(COc2ccc3c(c2)OC[C@H]3CC(=O)O)c1`, for which the result with Rattus norvegicus [1], in the data set with Rattus norvegicus [2] and in the data set on Rattus norvegicus [3] was Active. In [4], this compound came in with a Cmax of 19400 ng/mL. Also, the AUC(0-t) in data set [5] was 137 µg·h/mL. In [6], the Tmax came to 3.5 h. Moreover, the half-life in [7] was 3.94 h. For the same compound, the IC50 in [8] came out at 2.41 µM; in [9] it was 2.28 µM; in data set [10] it was 11.2 µM. Moreover, in the data set with Hepatocyte, the Activity entry is “Toxic”.
